Experimental data taken from ChEMBL document CHEMBL1138264, “Aromatic lipoxin A4 and lipoxin B4 analogues display potent biological activities” (J Med Chem, 2007).
The source made the active and inactive calls. The rule behind the calls is not given here.

Tests used:
THP-1 [1] = assay: Increase in human THP1 cells mediated phagocytosis of apoptotic polymorphonuclear leukocytes at 1 nM in presence of pan-FPR/ALXR antagonist Boc2; format: functional, cell-based
Procedure, shortened: (§1)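 PMA-differentiated THP-1 cells given Boc2 (100 µM), with or without stimulus, for 15 min at 37 °C. Then co-incubated 2 h with apoptotic human PMNs. Phagocytosis scored by myeloperoxidase staining as % THP-1 cells containing PMNs; mean ± SEM, n = 3, compared with no Boc2.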

THP-1 [2] = assay: Increase in human THP1 cells mediated phagocytosis of apoptotic polymorphonuclear leukocytes at 0.1 pM to 1 nM after 15 mins; format: functional, cell-based
Procedure, shortened: (§2)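 THP-1 cells differentiated with 100 nM PMA for 48 h (5 × 10^5 cells/well), pretreated 15 min at 37 °C, then co-incubated 2 h at 37 °C with 1 × 10^6 human PMNs made apoptotic by 20 h culture. Vehicle was 0.1% DMSO or ethanol. After cold PBS washes, myeloperoxidase staining; % THP-1 cells containing ≥1 PMN (≥400 cells, duplicate wells); n = 3.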

THP-1 [3] = assay: Induction of F-actin rearrangement in human THP1 cells at 1 nM after 15 mins; format: functional, cell-based
Procedure, shortened: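 PMA-differentiated THP-1 cells (1 × 10^6/well) on glass coverslips, exposed to stimulus at 1 nM for 15 min. Fixed in 3.8% paraformaldehyde, permeabilized with 0.1% Triton X-100, stained with 0.33 µmol/L Oregon Green-phalloidin for 30 min. F-actin localization imaged by fluorescence microscopy (×100 oil objective); three independent experiments.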

THP-1 [4] = assay: Increase in human THP1 cells mediated phagocytosis of apoptotic polymorphonuclear leukocytes at 10 pM after 15 mins; format: functional, cell-based; procedure, shortened: as §2
THP-1 [5] = assay: Increase in human THP1 cells mediated phagocytosis of apoptotic polymorphonuclear leukocytes at 1 nM after 15 mins; format: functional, cell-based; procedure, shortened: as §2
THP-1 [6] = assay: Increase in human THP1 cells adherence to laminin after 30 mins; format: functional, cell-based
Procedure, shortened: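 THP-1 cells loaded with 1 µM BCECF-AM for 20 min at 37 °C, then resuspended at 3.3 × 10^6/mL in PBS2+ with 0.1% BSA. Cells settled 10 min on laminin-coated wells, then given agonist or vehicle for 30 min at 37 °C. Washed, lysed in NaOH/SDS, fluorescence read. Percent adherence above vehicle; three experiments, each in triplicate.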

THP-1 [7] = assay: Increase in human THP1 cells mediated phagocytosis of apoptotic polymorphonuclear leukocytes at 1 pM in presence of pan-FPR/ALXR antagonist Boc2; format: functional, cell-based; procedure, shortened: as §1
Mus musculus = assay: Decrease in zymosan-induced neutrophil accumulation in mouse model of peritonitis at 50 ug/kg, iv; format: functional, organism-based
Procedure, shortened: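 Zymosan A peritonitis in mice: analogue at 0.5-50 µg/kg given intravenously (vehicle n = 15; n = 6 per dose group), followed 5 min later by i.p. zymosan A, 1 mg in 0.5 mL sterile PBS. Peritoneal lavage at 4 h with PBS/3 mM EDTA/heparin. Cells Fc-blocked, stained with PE anti-Gr-1 and counted as neutrophils (Gr-1+). Mean ± SEM versus vehicle.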

THP-1 [8] = assay: Increase in human THP1 cells mediated phagocytosis of apoptotic polymorphonuclear leukocytes at 0.01 pM after 15 mins; format: functional, cell-based; procedure, shortened: as §2
THP-1 [9] = assay: Increase in human THP1 cells mediated phagocytosis of apoptotic polymorphonuclear leukocytes at 0.01 pM to 1 nM after 15 mins; format: functional, cell-based; procedure, shortened: as §2

| Structure (SMILES) | Activity (THP-1 [1]) | Activity (THP-1 [2]) | Activity (THP-1 [3]) | Activity (THP-1 [6]) | Activity (THP-1 [9]) | other results |
| --- | --- | --- | --- | --- | --- | --- |
| CCCCC[C@H](O)/C=C/C=C\C=C\C=C\[C@@H](O)[C@@H](O)CCCC(=O)O | inactive | Active | – | – | – | – |
| CCCCC[C@H](O)[C@H](O)/C=C/c1ccccc1[C@@H](O)CCCC(=O)OC(C)(C)C | – | – | Active | – | – | Activity (THP-1 [4]): Active |
| CCCCC[C@H](O)c1ccccc1/C=C/[C@@H](O)[C@@H](O)CCCC(=O)OC | inactive | – | Active | Active | – | Activity (THP-1 [5]): Active |
| CCCCC[C@@H](O)c1ccccc1/C=C/[C@@H](O)[C@@H](O)CCCC(=O)OC | – | Active | Active | Active | – | Activity (THP-1 [7]): inactive; Activity (Mus musculus): Active; Activity (THP-1 [8]): inactive |
| CCCCC[C@@H](O)c1ccccc1/C=C/[C@@H](O)[C@@H](O)CCCC(=O)O | – | – | – | – | inactive | – |
| CCCCC[C@H](O)c1ccccc1/C=C/[C@@H](O)[C@@H](O)CCCC(=O)O | – | – | – | – | inactive | – |
